Assay results collected from several papers.
Lines come from different studies, so protocols differ.
Target: Serine/threonine-protein kinase Chk1 (CHEK1, Homo sapiens, UniProt O14757)
Residues used in one study (O14757 1-476): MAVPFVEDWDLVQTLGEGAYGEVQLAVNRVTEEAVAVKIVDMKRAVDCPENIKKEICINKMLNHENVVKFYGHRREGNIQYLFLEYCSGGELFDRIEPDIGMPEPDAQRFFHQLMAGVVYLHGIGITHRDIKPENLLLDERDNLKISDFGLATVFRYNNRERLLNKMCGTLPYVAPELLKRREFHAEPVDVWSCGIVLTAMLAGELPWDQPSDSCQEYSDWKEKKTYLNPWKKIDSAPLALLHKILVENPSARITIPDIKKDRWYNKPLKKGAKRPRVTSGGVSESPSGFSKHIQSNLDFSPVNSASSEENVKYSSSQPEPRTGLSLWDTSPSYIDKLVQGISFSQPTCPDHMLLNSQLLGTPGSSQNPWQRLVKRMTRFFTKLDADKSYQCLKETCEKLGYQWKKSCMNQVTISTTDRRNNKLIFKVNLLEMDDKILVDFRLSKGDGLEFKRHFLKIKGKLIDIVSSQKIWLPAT

C[C@@H]1CCN(c2nccc(-c3cnn4ncccc34)n2)C1 — remaining binding (binding; 1 µM): 100%
CC(=O)c1c(NS(C)(=O)=O)c2cc(-c3ccc(Cl)cc3)c(-c3ccc(Cl)cc3Cl)nc2n(C)c1=O — remaining binding (cell-free assay; competition with immobilised ligand; 1 µM): 100%
N#Cc1ccccc1CSc1nnc2c(n1)[nH]c1ccccc12 — remaining binding (binding; competition with immobilised ligand; 10 µM): 87%
COc1cnc(Nc2cccc(S(N)(=O)=O)c2)nc1N1CCN(c2ccccc2)CC1 — remaining binding (binding; competition with immobilised ligand; 1 µM): 100%
CN(C)c1ncc(F)c(-c2cnn3ncccc23)n1 — remaining binding (binding; 1 µM): 87%
O=C(c1ccc(Nc2ncc(Cl)c(-c3ccc(Cl)s3)n2)cc1)N1CCC(N2CCCC2)CC1 — remaining binding (binding; competition with immobilised ligand; 1 µM): 37%
CC(=O)Nc1c(C(C)=O)c(=O)n(C)c2nc(-c3ccc(Cl)cc3Cl)c(-c3ccc(Cl)cc3)cc12 — remaining binding (cell-free assay; competition with immobilised ligand; 1 µM): 100%
Cc1cnn2ncc(-c3ccnc(N(C)C)n3)c2c1 — remaining binding (binding; 1 µM): 100%
Cc1nc(C2CCN(C(=O)c3ccc(OC(F)(F)F)cc3N)CC2)c2ncc(N3CCN(C)CC3)cc2n1 — remaining binding (cell-free assay; competition with immobilised ligand; 1 µM): 100%
CN(c1nccc(-c2cnn3ncccc23)n1)C1CC1 — remaining binding (binding; 1 µM): 78%
c1cncc(-c2cccc(Nc3nccc(NC4CCCCC4)n3)c2)c1 — remaining binding (binding; competition with immobilised ligand; 10 µM): 94%
FC(F)(F)c1ccc2c(c1)nc(-c1cccnc1)n2C1CC1 — remaining binding (cell-free assay; competition with immobilised ligand; 1 µM): 100%
Cc1cnc(Nc2ccc(C(=O)N3CCC(N4CCCC4)CC3)cc2)nc1-c1cc2ccccc2s1 — remaining binding (binding; competition with immobilised ligand; 1 µM): 33%
CNC(=O)[C@@H]1CC[C@@H](n2c(-c3ccc4cnccc4c3)nc3ccc(C(=O)NCc4cccc(C(N)=O)c4)cc32)C1 — remaining binding (binding; competition with immobilised ligand; 1 µM): 100%
C[C@@H]1CN(c2ccc3ncc(-c4ccc5[nH]nc(C6CC6)c5c4)n3n2)C[C@H](C)O1 — remaining binding (binding; competition with immobilised ligand; 0.5 µM): 100%
N#Cc1ccc(Nc2ccc3[nH]c(=O)[nH]c3c2)c(Cl)c1 — remaining binding (cell-free assay; competition with immobilised ligand; 1 µM): 98%
COc1ncc2cc3ccccc3nc2c1C#N — remaining binding (cell-free assay; competition with immobilised ligand; 5 µM): 100%
O=C(NCC1CCOCC1)c1n[nH]cc1NC(=O)c1c(F)cccc1F — remaining binding (binding; competition with immobilised ligand; 1 µM): 100%
F[C@@H]1CCN(c2nccc(-c3cnn4ncccc34)n2)C1 — remaining binding (binding; 1 µM): 92%
CCCCN(CCCC)C(=O)CN1C[C@H](c2cc(OC)c3c(c2)OCO3)[C@@H](C(=O)O)[C@@H]1CC(C)(C)CCC — remaining binding (cell-free assay; competition with immobilised ligand; 1 µM): 100%
N[C@@H]1CCN(c2nccc(-c3cnn4ncccc34)n2)C1 — remaining binding (binding; 1 µM): 100%
O=C(c1ccc(Nc2ncc(Cl)c(-c3cc4ccccc4s3)n2)cc1)N1CCC(N2CCCC2)CC1 — remaining binding (binding; competition with immobilised ligand; 1 µM): 54%
CC(=O)N1CCC(c2ccc(C(=O)NC(=N)N)cc2C(F)(F)F)CC1 — remaining binding (cell-free assay; competition with immobilised ligand; 1 µM): 95%
